Assay outcomes: PubChem BioAssay, The Scripps Research Institute Molecular Screening Center
An excerpt weighted towards active compounds, which were near 2.3% of everything screened.
MsrA inh: inhibits bovine methionine sulfoxide reductase A | purified bovine MsrA, absorbance read-out | inhibition, % at 15.5 µM | actives 0.75% (n = 360,000); in the data active = inhibition above about 4.5%
bovine MsrA act: activates bovine MsrA enzyme | purified bovine MsrA, absorbance read-out | AID 602163 | activation, % at 10.6 µM | actives 0.3% (n = 360,000); in the data active = activation above about 7.5%
MC4R antagonist: antagonists of human melanocortin 4 receptor (MC4R) | P32245 | MC4R-expressing cells, MTII-stimulated cAMP, LANCE TR-FRET | inhibition, % at 6.5 µM | actives 0.48% (n = 360,000) | AID 540295;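 active = inhibition above its plate's cutoff, the mean of tested wells on that plate plus 3 SD, cut at about 29% in these data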
Target sequence (P32245 whole entry, looked up): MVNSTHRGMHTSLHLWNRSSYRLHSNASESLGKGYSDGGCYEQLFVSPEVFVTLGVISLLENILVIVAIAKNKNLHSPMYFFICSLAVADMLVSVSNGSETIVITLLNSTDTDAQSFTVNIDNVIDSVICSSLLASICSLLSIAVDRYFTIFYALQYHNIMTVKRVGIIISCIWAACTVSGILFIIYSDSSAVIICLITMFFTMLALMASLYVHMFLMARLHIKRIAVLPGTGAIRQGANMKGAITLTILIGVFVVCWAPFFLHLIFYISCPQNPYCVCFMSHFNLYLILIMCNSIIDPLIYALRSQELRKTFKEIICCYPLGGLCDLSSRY
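System: U2OS cells stably expressing human melanocortin 4 receptor (MC4R). Reagent: Melanotan II challenge after compound preincubation. Doses: 6.5 µM. Times: 30-min compound, 1-h challenge, 1-h detection, room temperature. Measured by: TR-FRET with Eu-cAMP and labeled anti-cAMP, 671 nm. Replicates: singlicate.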
MC4R ag barr: activates human MC4R beta-arrestin recruitment | P32245 | U2OS MC4R beta-arrestin complementation, luminescence; percent of melanotan II response, DMSO zero | activation, % at 8.9 µM | actives 0.98% (n = 360,000);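 active = activation above a per-plate cutoff, the mean activation of sample wells on that plate plus 3 SD, cut at about 8% in these data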
Of the large screens only hits and unclear results are named; the others gave an inactive call.

Cc1snc(S(=O)(=O)/C(C#N)=N/Nc2ccc(C(F)(F)F)cc2)c1C#N	MsrA inh 4.6
O=C(c1ccc(F)cc1)N1CCN2C(=O)c3ccccc3C12c1ccc(Cl)cc1 (stereo not drawn)	none
CC1CN(c2nn3c(=O)c4ccccc4nc3c3ccccc23)CC(C)O1 (stereo not drawn)	bovine MsrA act 9.7
O=C(COc1ccc(Cl)cc1)Nc1nnc(-c2ccco2)o1	none
Cc1ccc(-c2cc(C(=O)Nc3ccncc3)c3ccccc3n2)cc1	MC4R ag barr 8.9
CCN(CC)S(=O)(=O)c1ccc(N=Nc2c(C)[nH]n(C(N)=S)c2=O)cc1	MsrA inh 4.5
CCC(CC)=NNc1ccc([N+](=O)[O-])cc1[N+](=O)[O-]	none
CCOc1ccc(CNC(=O)CCCN2C(=O)C(c3ccccc3)Oc3cccnc32)cc1 (stereo not drawn)	MC4R ag barr 9.1
COC(=O)c1sc(S(=O)(=O)NCCCN(C)C)c(C(=O)OC)c1C	none
CC(=O)Nc1cc(-c2ccc(C(=O)N3CCOCC3)cc2)cn2c(-c3cccc(C(F)(F)F)c3)cnc12	none
CCOC(=O)C1C(=O)C=C(C)C(C(=O)OCC)C1c1cccc([N+](=O)[O-])c1 (stereo not drawn)	MsrA inh 4.6
O=S(=O)(NC1CC1)c1ccc(S(=O)(=O)N2CCCC3(CCCCC3)C2)cc1	MC4R ag barr 9.8
CC(C)c1nc(C(=O)N2CCc3c([nH]c4ccccc34)C2c2ccccn2)cs1 (stereo not drawn)	MC4R ag barr 9.0
O=C1CN(C(=O)/C=C/c2cc(Br)ccc2F)CCN1	none
Cc1ccc(CSCCC(=O)NCCc2ccc(Cl)cc2)cc1	MC4R ag barr 8.6
O=C(CCCN1C(=O)/C(=C\c2cccs2)SC1=S)Nc1ccc(C(=O)O)cc1	none
NC(=O)NC(CC(=O)Nc1cccnc1)c1cccc(Br)c1 (stereo not drawn)	none
CC(C)NC(=O)NC(=O)CSc1nnc(COc2ccccc2F)n1C(C)C1CC2CCC1C2 (stereo not drawn)	MC4R ag barr 9.5 (no result: MsrA inh)
COc1ccc(C(=O)N/C(=C\c2cccs2)c2nc3ccccc3[nH]2)cc1OC	MsrA inh 6.0
O=C(NC(c1ccc(F)cc1)c1ccc2ccccc2n1)C1CCN(CCOc2ccc(F)cc2)CC1 (stereo not drawn)	none
C=CCc1cccc2cc(C(=O)OCC(=O)c3ccccc3)c(=O)oc12	MC4R ag barr 9.5
C[C@@H]1CN([C@@H](C)CO)C(=O)Cc2cc(NS(=O)(=O)c3ccccc3)ccc2O[C@H]1CN(C)S(C)(=O)=O	none
CCc1ccc(C(O)c2ncc(-c3ccc(C(F)(F)F)cc3)[nH]2)cc1 (stereo not drawn)	MC4R ag barr 9.2
COc1ccccc1NS(=O)(=O)c1ccc(C(=O)NCc2ccco2)cc1	none
Cc1cc(C)nc(SCC(=O)Nc2ncc(Cc3cccc(Cl)c3Cl)s2)n1	MC4R ag barr 8.8
CC(C)CN(Cc1cc(=O)oc2cc(-c3ccccc3)c(O)cc12)CC(C)C	MC4R ag barr 11
COCCN(C(=O)c1snc(C(N)=O)c1N)C(C(=O)NC1CCCCC1)c1ccc(N(C)C)cc1 (stereo not drawn)	none
O=C(O)c1cnnc2ccccc12	none
O=C1CCSc2ccc(Cl)cc2N1Cc1cccc(Cl)c1	none
C/C(=N\NC(=O)c1ccc(O)cc1)c1cc2ccccc2o1	MsrA inh 4.6
N#CCOC(=O)/C=C/c1ccc2c(c1)OCO2	MsrA inh 7.0
CC1(c2cccc3ccccc23)NC(=O)N(CC(=O)NC2CCS(=O)(=O)C2)C1=O (stereo not drawn)	none
O=[N+]([O-])c1ccc(OCc2n[nH]c(=S)n2-c2ccccc2)cc1	none
COc1ccc([N+](=O)[O-])cc1C1NN=C(c2ccccc2O)S1 (stereo not drawn)	MC4R ag barr 10.5
N#C/C(=C\c1ccco1)C(=O)NCC1CCCO1 (stereo not drawn)	MsrA inh 7.0
O=C(Nc1ccc(O)cc1)c1cc2ccccc2c(=O)s1	MsrA inh 4.7
CCCCCCc1cc2cc(S(=O)(=O)c3ccc(F)c(Cl)c3)c(=O)oc2cc1O	MC4R ag barr 8.8
COc1ccc(-c2c(C)nc(N)nc2-c2ccc(OC)cc2O)cc1	none
COCCCn1c(SCCc2ccccc2)nc2cc(OC)c(OC)cc2c1=N	MC4R ag barr 9.4
CCOC(=O)C1=C(COC(=O)/C=C/c2ccc(C)o2)NC(=O)NC1C (stereo not drawn)	none
CC(c1ccc(O)cc1)(c1ccc(O)cc1)c1ccc(CCBr)cc1	MC4R ag barr 18
COC1=CC(=O)c2ccccc2C1=O	bovine MsrA act 14.1 (no result: MsrA inh)
Cc1ccc(C(=O)N/C(=C\c2ccco2)C(=O)NCCN2CCOCC2)cc1C	MC4R ag barr 8.4
Cc1c(C#N)c(NC(=O)c2cccc(Cl)c2)n(Cc2ccccc2)c1C	none
Cc1ccc(SC/C(O)=C(\C#N)c2nc3ccccc3n2C)cc1	MC4R ag barr 8.3
FC(F)(F)c1ccc(N/N=C/c2cccnc2)nc1	none
CC(=O)c1ccc(-c2ccc(C(=O)N(C)c3c(N)n(Cc4ccccc4)c(=O)[nH]c3=O)o2)cc1	none
O=C(NCCS(=O)(=O)N1CCN(c2ccccc2)CC1)c1ccc2c(c1)OCO2	none
Cc1ccc(/C=C/C(=O)O)cc1S(=O)(=O)NCc1cccnc1	none
Cc1cccc(NC(=O)Nc2ccccc2)n1	none
O=C(CSc1nc2ccccc2n1-c1ccccc1)NCC1CCCO1 (stereo not drawn)	none
Nc1ccccc1O	bovine MsrA act 9.4 (no result: MsrA inh)
Cc1ccc(NC(=O)COC(=O)Cn2c(C)csc2=O)c([N+](=O)[O-])c1	none
O=C(Nc1ccncc1)c1cc(-c2ccccn2)nc2ccccc12	none
CC1(C)CC(NCc2ccccc2)=CC(=S)N1	none (no result: MsrA inh, MC4R antagonist, MC4R ag barr)
COc1cc(/C=N/NC(N)=S)cc(Br)c1OCc1ccccc1F	MC4R ag barr 10
CCOC(=O)c1ccc2c(c1)n(CC)c(C)[n+]2CC	none
Cc1ccc(C)c2[nH]c(=O)c(CCNC(=O)CC(C)(C)C)cc12	none
CCCN1C(=O)/C(=C/c2c(N3CCNC(=O)C3CC(=O)OCC)nc3c(C)cccn3c2=O)SC1=S (stereo not drawn)	MC4R antagonist 28.9 (no result: MsrA inh)
Cc1ccc(Cn2ncc3c(N4CCCC4)ncnc32)cc1	none
OC(c1ccc(-c2ccccc2)cc1)c1ncc(-c2ccc(C(F)(F)F)cc2)[nH]1 (stereo not drawn)	MC4R ag barr 9.5
CC(C)COc1cccc(-c2cc(C(=O)N/N=C/c3ccncc3)c3ccccc3n2)c1	MC4R ag barr 9.6
Cc1c(C(=O)N(C)c2ccccc2Cl)cnn1-c1ccccc1	none
Cc1ccccc1Oc1cc(-n2ncc(Cl)c(Cl)c2=O)ncn1	MC4R antagonist 50.5
O=C(Nc1ccncc1)c1cc(-c2cccc(Br)c2)nc2ccccc12	MC4R ag barr 21.6
O=C(c1cccc(NS(=O)(=O)c2ccc(Br)cc2)c1)N1CCCCC1	none
CCCc1nn2c(N)c(/C=C3\C=Nc4ccccc43)c(=O)nc2s1	none
COc1cc(NC(=O)c2cc(-c3ccc4c(c3)OCO4)on2)cc(OC)c1OC	MC4R ag barr 8.8
CCOC(=O)c1cnn(-c2nc(-c3ccc(C)cc3)cs2)c1C(F)(F)F	none
O=C(CCCN1C(=O)c2cccc3cccc(c23)C1=O)N1CCN(c2ccccc2)CC1	none
